This passage reports logD and IC50 results from ChEMBL document CHEMBL1125654, “New inhibitors of human renin that contain novel replacements at the P2 site” (J Med Chem, 1991).

Data set [1] in a line: Partition coefficient (logD7.4). The note with it: octanol/water.
For data set [2], the target named is T1, Renin (Homo sapiens, UniProt P00797).
T1 sequence (P00797 whole entry): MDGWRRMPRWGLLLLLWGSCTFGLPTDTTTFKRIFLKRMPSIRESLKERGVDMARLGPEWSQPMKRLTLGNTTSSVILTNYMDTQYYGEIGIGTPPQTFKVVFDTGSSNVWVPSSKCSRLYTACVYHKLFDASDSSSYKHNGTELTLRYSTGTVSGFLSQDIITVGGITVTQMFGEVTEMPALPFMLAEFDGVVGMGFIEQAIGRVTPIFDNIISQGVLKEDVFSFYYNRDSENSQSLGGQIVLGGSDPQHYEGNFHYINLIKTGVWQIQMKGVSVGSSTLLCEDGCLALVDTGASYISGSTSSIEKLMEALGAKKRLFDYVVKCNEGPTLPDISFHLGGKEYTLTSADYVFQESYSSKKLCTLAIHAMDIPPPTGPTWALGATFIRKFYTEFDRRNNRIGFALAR
Description: Inhibitory activity against monkey plasma renin. Format: cell-free, Cercopithecidae. The note with it: target entry is the homologue from another species. The essentials:
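Plasma from salt-depleted, furosemide-treated monkeys (native renin and angiotensinogen) incubated with maleate buffer (pH 6.0), PMSF and inhibitor in DMSO for 60 min at 37 °C. Plasma renin activity was 3–8 ng AI/mL per h. Percent inhibition was taken vs DMSO vehicle tubes, and IC50 from six concentrations by nonlinear regression.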

For data set [3], the target named is T1, Renin. Nature of the data set: Inhibitory activity against human plasma renin. The format is cell-free.

The structures appear in SMILES notation. pIC50: −log10 of the molar value.

As usually defined, the logD is the decadic logarithm of the distribution of all forms, ionised or not, between an organic phase and buffer at a given pH. As a reminder, the pIC50 is −log10 of the IC50, conventionally taken in molar units. `CNC(=S)NCCCCC(NC(=O)C(Cc1cccc2ccccc12)Cc1cccc2ccccc12)C(=O)NC(CC(C)C)[C@@H](O)C(F)(F)C(=O)N1CCOC(CCN)C1` (stereo partly drawn) came in with a pH-dependent lipophilicity (logD) in data set [1] (pH 7.4, logD) of 5.5. This compound showed a pIC50 against Renin [2] of 6.46.

In data set [1] (pH 7.4, logD), `CC(=O)NCC#CCC(NC(=O)C(Cc1ccccc1)NS(=O)(=O)N1CCOCC1)C(=O)NC(CC1CCCCC1)[C@@H](O)CC(=O)N1CCOC(CCN)C1` (stereo partly drawn) returned a logD of 2.12. For the same compound, on Renin [2], the negative logarithm of the IC50 (pIC50) is 9.30.

Consider `CC(C)CC(NC(=O)C(CCCCNC(=O)OCc1ccccc1)NC(=O)C(Cc1ccccc1)NS(=O)(=O)N1CCOCC1)C(=O)C(F)(F)C(=O)N1CCOC(CCN)C1` (stereo not drawn), for which the logD in data set [1] (pH 7.4, logD) was found to be 2.32. Further, the negative-log IC50 (pIC50) on Renin [2] is 8.48.

As to `CCC(C)CNC(=O)C[C@H](O)C(CC(C)C)NC(=O)C(CCCCNC(=O)NC)NC(=O)C(Cc1cccc2ccccc12)Cc1cccc2ccccc12` (stereo partly drawn), the logD in data set [1] (pH 7.4, logD) was determined as 5.63. The pIC50 on Renin [2] is 7.36; at Renin [3], 7.54.

Turning to `CCC(C)CNC(=O)C[C@H](O)C(CC(C)C)NC(=O)C(CC#CCNC(C)=O)NC(=O)C(Cc1cccc2ccccc12)Cc1cccc2ccccc12` (stereo in doubt; 55b), the logD in data set [1] (pH 7.4) is reported as 5.06. The negative logarithm of the IC50 (pIC50) on Renin [2] was 7.39; against Renin [3] it was 7.54.

For `NCCC1CN(C(=O)C[C@H](O)C(CC2CCCCC2)NC(=O)C(CC#CCNC=O)NC(=O)C(Cc2cccc3ccccc23)Cc2cccc3ccccc23)CCO1` (stereo partly drawn), in data set [1] (pH 7.4, logD), the log distribution coefficient (logD) came to 5.44. The same compound gave a pIC50 on Renin [2] of 8.06.

In data set [1] (pH 7.4, logD), `CC(C)(C)OC(=O)NCC#CCC(NC(=O)C(Cc1ccccc1)NS(=O)(=O)N1CCOCC1)C(=O)NC(CC1CCCCC1)[C@@H](O)CC(=O)N1CCOC(CCN)C1` (stereo in doubt; 61b) returned a logD of 3.13. Further, the negative logarithm of the IC50 (pIC50) against Renin [2] is 6.15.

Regarding `CC(C)CC(NC(=O)C(CCCC/N=C(/N)N[N+](=O)[O-])NC(=O)C(CC(=O)N1CCOCC1)Cc1cccc2ccccc12)[C@@H](O)CC(=O)N1CCOC(CCN)C1` (stereo partly drawn), the pH-dependent lipophilicity (logD) in data set [1] (pH 7.4) is 1.95. The same compound had a pIC50 on Renin [2] of 6.40.

Regarding `N=C(NCC#CCC(NC(=O)C(Cc1cccc2ccccc12)Cc1cccc2ccccc12)C(=O)NC(CC1CCCCC1)[C@@H](O)CC(=O)N1CCOC(CCN)C1)N[N+](=O)[O-]` (stereo partly drawn), the pH-dependent lipophilicity (logD) in data set [1] (pH 7.4) is 4.73. Moreover, the negative logarithm of the IC50 (pIC50) against Renin [2] is 7.92.

Consider `CC(C)CC(NC(=O)C(CCCC/N=C(/N)N[N+](=O)[O-])NC(=O)C(Cc1cccc2ccccc12)Cc1cccc2ccccc12)[C@@H](O)CC(=O)N1CCOC(CCN)C1` (stereo partly drawn), for which the logD in data set [1] (pH 7.4) was 4.09. Besides, the pIC50 against Renin [2] was 7.40; at Renin [3], 7.35.

`CCC(C)CNC(=O)C[C@H](O)C(CC(C)C)NC(=O)C(CCNC(=S)NC)NC(=O)C(Cc1cccc2ccccc12)Cc1cccc2ccccc12` (stereo partly drawn): the logD in data set [1] (pH 7.4, logD) came out at 5.7. Moreover, the pIC50 is 5.60 at Renin [2] and 5.03 against Renin [3].

As for `CCC(C)CNC(=O)C[C@H](O)C(CC(C)C)NC(=O)C(CCCCNC(=S)Nc1ccccc1)NC(=O)C(Cc1cccc2ccccc12)Cc1cccc2ccccc12` (stereo partly drawn), in data set [1] (pH 7.4, logD), the logD is 6.6. The negative-log IC50 (pIC50) against Renin [2] is 6.86; at Renin [3], 7.24.

In data set [1] (pH 7.4, logD), `CNC(=S)NCC#CCC(NC(=O)C(Cc1cccc2ccccc12)Cc1cccc2ccccc12)C(=O)NC(CC1CCCCC1)[C@@H](O)CC(=O)N1CCOC(CCN)C1` (stereo partly drawn) yielded a log distribution coefficient (logD) of 5.46. The compound further gave a pIC50 at Renin [2] of 7.32.

For `CC(C)(C)OC(=O)NCC#CCC(NC(=O)C(Cc1ccccc1)NS(=O)(=O)N1CCOCC1)C(=O)NC(CC1CCCCC1)[C@@H](O)CC(=O)N1CCOC(CCN)C1` (stereo in doubt; 61a), the logD in data set [1] (pH 7.4) is 3.96. Moreover, the negative-log IC50 (pIC50) at Renin [2] is 7.96.

In the case of `CCC(C)CNC(=O)C[C@H](O)C(CC(C)C)NC(=O)C(CCCCCNC(=S)NC)NC(=O)C(Cc1cccc2ccccc12)Cc1cccc2ccccc12` (stereo partly drawn), the logD in data set [1] (pH 7.4, logD) worked out at 5.41. Also, the pIC50 at Renin [2] was 7.41; at Renin [3] it was 7.40.

In data set [1] (pH 7.4, logD), `CNC(=S)NCCCCC(NC(=O)C(Cc1cccc2ccccc12)Cc1cccc2ccccc12)C(=O)NC(CC(C)C)[C@@H](O)CC(=O)N(C)OC` (stereo partly drawn) gave a pH-dependent lipophilicity (logD) of 4.83. Moreover, the pIC50 against Renin [2] is 4.98.

`CCC(C)CNC(=O)C[C@H](O)C(CC(C)C)NC(=O)C(CCCCN)NC(=O)C(Cc1cccc2ccccc12)Cc1cccc2ccccc12` (stereo partly drawn) showed a logD in data set [1] (pH 7.4, logD) of 5.25. Further, the results for the pIC50 at Renin [2] and against Renin [3] were 5.46 and 5.59, respectively.

`CCC(C)CNC(=O)C[C@H](O)C(CC(C)C)NC(=O)C(CCCCNC(C)=O)NC(=O)C(Cc1cccc2ccccc12)Cc1cccc2ccccc12` (stereo partly drawn) gave a logD in data set [1] (pH 7.4, logD) of 4.38. Also, the pIC50 on Renin [2] was 7.44; against Renin [3], 8.21.

As for `CCC(C)CNC(=O)C[C@H](O)C(CC(C)C)NC(=O)C(C/C=C/C/N=C(/S)NC)NC(=O)C(Cc1cccc2ccccc12)Cc1cccc2ccccc12` (stereo partly drawn), in data set [1] (pH 7.4, logD), the logD was found to be 5.23. Also, the negative logarithm of the IC50 (pIC50) at Renin [2] was 7.59; at Renin [3] it was 7.39.

Turning to `CCC(C)CNC(=O)C[C@H](O)C(CC(C)C)NC(=O)C(CC#CCNC(=O)OCc1ccccc1)NC(=O)C(Cc1cccc2ccccc12)Cc1cccc2ccccc12` (stereo partly drawn), the logD in data set [1] (pH 7.4, logD) came to 7.37. In addition, the negative logarithm of the IC50 (pIC50) against Renin [2] is 6.61; against Renin [3], 6.82.

In data set [1] (pH 7.4, logD), `CCC(C)CNC(=O)C[C@H](O)C(CC(C)C)NC(=O)C(CCCCCCN=C(S)NC)NC(=O)C(Cc1cccc2ccccc12)Cc1cccc2ccccc12` (stereo partly drawn) displayed a logD of 5.64. The pIC50 against Renin [2] is 7.36; against Renin [3], 7.32.

In data set [1] (pH 7.4, logD), `CCC(C)CNC(=O)C[C@H](O)C(CC(C)C)NC(=O)C(CCCCNC(=NC#N)SC)NC(=O)C(Cc1cccc2ccccc12)Cc1cccc2ccccc12` (stereo partly drawn) showed a log distribution coefficient (logD) of 5.51. In addition, the pIC50 against Renin [2] was 7.39; against Renin [3], 7.72.

Regarding `C/N=C(\S)NCCCCC(NC(=O)C(CC(=O)N1CCOCC1)Cc1cccc2ccccc12)C(=O)NC(CC1CCCCC1)[C@@H](O)CC(=O)N1CCOC(CCN)C1` (stereo partly drawn), the logD in data set [1] (pH 7.4, logD) is 1.68. Moreover, the pIC50 is 7.44 at Renin [2] and 7.70 at Renin [3].

`C/N=C(\S)NCCCCC(NC(=O)C(Cc1ccccc1)NS(=O)(=O)N1CCOCC1)C(=O)NC(CC1CCCCC1)[C@H](O)C(F)(F)C(=O)N1CCOC(CCN)C1` (stereo partly drawn) had a logD in data set [1] (pH 7.4, logD) of 2.93. At Renin [2], this compound had a negative-log IC50 (pIC50) of 8.64.

`CS/C(=N\CCCCC(NC(=O)C(CC(=O)N1CCOCC1)Cc1cccc2ccccc12)C(=O)NC(CC(C)C)[C@@H](O)CC(=O)N1CCOC(CCN)C1)NC#N` (stereo partly drawn) gave a logD in data set [1] (pH 7.4, logD) of 1.68. For the same compound, on Renin [2], the pIC50 is 6.46.

`CCC(C)CNC(=O)C[C@H](O)C(CC(C)C)NC(=O)C(C/C=C\CNC(C)=O)NC(=O)C(Cc1cccc2ccccc12)Cc1cccc2ccccc12` (stereo partly drawn) registered a log distribution coefficient (logD) in data set [1] (pH 7.4, logD) of 5.56. On Renin [2], this compound showed a pIC50 of 7.00.

`CCC(C)CNC(=O)C[C@H](O)C(CC(C)C)NC(=O)C(Cc1cnc[nH]1)NC(=O)C(Cc1cccc2ccccc12)Cc1cccc2ccccc12` (stereo partly drawn): the pIC50 at Renin [2] is 7.07; at Renin [3], 7.21.

`CS/C(=N\CCCCC(NC(=O)C(Cc1cccc2ccccc12)Cc1cccc2ccccc12)C(=O)NC(CC(C)C)[C@@H](O)CC(=O)N1CCOC(CCN)C1)NC#N` (stereo partly drawn) had a logD in data set [1] (pH 7.4, logD) of 4.67. Moreover, the pIC50 on Renin [2] is 7.05.

Compound `CNC(=S)NCCCCC(NC(=O)C(Cc1ccccc1)S(=O)(=O)C(C)(C)C)C(=O)NC(CC1CCCCC1)[C@@H](O)CC(=O)N1CCOC(CCN)C1` (stereo partly drawn) had a logD in data set [1] (pH 7.4, logD) of 2.64. Besides, the pIC50 at Renin [2] is 7.57.

As to `C/N=C(\S)NCC#CCC(NC(=O)C(Cc1ccccc1)NS(=O)(=O)N1CCOCC1)C(=O)NC(CC1CCCCC1)[C@@H](O)CC(=O)N1CCOC(CCN)C1` (stereo partly drawn), the pH-dependent lipophilicity (logD) in data set [1] (pH 7.4, logD) came to 2.9. The negative-log IC50 (pIC50) against Renin [2] is 8.48.
